Experimental data reported in ChEMBL document CHEMBL1157068, “Crossbyanols A-D, toxic brominated polyphenyl ethers from the Hawai'ian bloom-forming Cyanobacterium Leptolyngbya crossbyana” (J Nat Prod, 2010).
Values after ≈ are worked out from the molar mass of the structure shown. Active and inactive are the calls of the source. No cut-off for these calls is given here.

Key:
Neuro2a [1] = test: Inhibition of voltage-gated sodium channel in mouse Neuro2a cells at 20 ug/ml after 24 hrs by MTT assay; type: cell-based
NCI-H460 = test: Cytotoxicity against human H460 cells after 48 hrs by MTT assay; type: functional, cell-based
How it was run: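 H-460 cells at 3.33×10^4 cells/mL in RPMI 1640 with FBS and 1% pen/strep, 180 µL/well, recovered overnight (37 °C, 5% CO2). DMSO stocks (10 mg/mL) diluted in serum-free RPMI to final 30 or 3 µg/mL; serum-free medium as negative control. ~48 h incubation, then MTT, absorbance read at 570 and 630 nm.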

Neuro2a [2] = test: Activation of voltage-gated sodium channel in mouse Neuro2a cells at 20 ug/ml after 16 hrs by MTT assay; type: cell-based
How it was run: (§1)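 Neuro2a cells plated at 3.0×10^5 cells/mL in RPMI 1640 with 10% FBS and 1% pen/strep, 200 µL/well, recovered overnight (37 °C, 5% CO2). DMSO stocks (10 mg/mL) diluted in serum-free RPMI to a final 20 µg/mL. Bottom half of plate got 5 mM ouabain plus 150 µM veratridine in PBS/5 mM HCl; top half PBS/HCl only for general toxicity. Brevetoxin-2 positive control. MTT after ~16 h, read at 570/630 nm.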

Staphylococcus aureus = test: Antibacterial activity against methicillin-resistant Staphylococcus aureus after 24 hrs by optical density method; type: functional
How it was run: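 MRSA grown on GYT medium for 24 h at 37 °C, then inoculated into GYT medium containing serial dilutions of compound and incubated 24 h at 37 °C. Growth read as optical density at 600 nm. MIC taken as the lowest concentration inhibiting bacterial growth.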

[3] = Activation of voltage-gated sodium channel in mouse Neuro2a cells after 16 hrs by MTT assay; type: cell-based; conditions: N2a; how it was run: as §1
Artemia salina = test: Toxicity in Artemia salina after 24 hrs; type: organism-based
How it was run: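 Artemia salina eggs hatched over 24 h; about 20 nauplii in ~0.5 mL seawater added per well holding sample in 50 µL EtOH plus 4.5 mL artificial seawater. Final concentrations 1, 5 and 25 ppm, controls and samples in triplicate. Live and dead counted after 24 h at 28 °C.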

| SMILES | inhibition (Neuro2a [1]) | Activity (NCI-H460) | Activity (Neuro2a [2]) | Activity (Staphylococcus aureus) | IC50 [3] [µg/mL] | Activity (Artemia salina; artemia salina, in vivo, 24 h) | IC50 (NCI-H460; NCI-H460, 48 h) [µg/mL] | IC50 (Artemia salina) [ppm] | MIC (Staphylococcus aureus) [µg/mL] |
| --- | --- | --- | --- | --- | --- | --- | --- | --- | --- |
| O=S(=O)(O)Oc1ccc(Oc2c(Br)cc(Oc3ccc(O)c(Br)c3)cc2Oc2ccc(Br)cc2Br)c(Br)c1Oc1ccc(Br)cc1Br | inactive | inactive | inactive | inactive |  |  |  |  |  |
| O=S(=O)(O)Oc1ccc(Oc2cc(Br)c(Oc3ccc(O)c(Oc4ccc(Br)cc4Br)c3Br)c(Oc3ccc(Br)cc3Br)c2)cc1Br | inactive | inactive | inactive | inactive |  |  |  |  |  |
| Oc1ccc(Oc2cc(Br)c(Oc3ccc(O)c(Oc4ccc(Br)cc4Br)c3Br)c(Oc3ccc(Br)cc3Br)c2)cc1Br [CROSSBYANOL A] | inactive |  |  | inactive | 20 (≈ 19.4 µM) | Non-toxic | 30 (≈ 29.1 µM) |  |  |
| O=S(=O)(O)Oc1ccc(Oc2cc(Br)c(Oc3ccc(OS(=O)(=O)O)c(Oc4ccc(Br)cc4Br)c3Br)c(Oc3ccc(Br)cc3Br)c2)cc1Br [CROSSBYANOL B] | inactive | inactive | inactive |  |  |  |  | 2.8 | 2 (≈ 1.68 µM) |
